Source: ChEMBL document CHEMBL3860061, “A Novel Parkinson's Disease Drug Candidate with Potent Anti-neuroinflammatory Effects through the Src Signaling Pathway” (J Med Chem, 2016)
The source made the active and inactive calls. The calls are words filed in the database; no cut-off is given here.

What was measured:
Mus musculus [1] = assay: Neuroprotective activity in alpha-syn A53T transgenic B6C3H mouse assessed as improvement in motor behavior at 5 to 20 mg/kg dosed once daily for 12 consecutive weeks by rotarod test; format: functional, organism-based
Outline: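 Male B6;C3H mice overexpressing mutant alpha-syn (A53T), housed on a 12-h light/dark cycle at 24 °C and 60% humidity, were acclimatised for 1 week. Daily dosing ran 12 consecutive weeks from 4 months of age. Wild-type mice received 0.5% CMC-Na, and L-DOPA 20 mg/kg was the reference. Rotarod ran at 14 rpm for up to 120 s, recording latency to first fall. Each mouse had three trials with 1 h rest between them. n = 15; mean ± SD.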

[2] = target: Proto-oncogene tyrosine-protein kinase Src (Mus musculus) (UniProt P05480); assay: Inhibition of Src signaling pathway in mouse BV2 cells assessed as suppression of LPS-induced NO release at 0.1 to 100 uM preincubated for 1 hr followed by LPS addition measured after 24 hrs relative to control by Griess assay; format: cell-based; settings: BV-2
Outline: (§1)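 BV-2 cells in DMEM/10% FBS, plated at 5×10^3 per well. After 24 h, treated at 100, 50, 10, 5, 1 and 0.1 µM; 1 h later LPS 300 ng/mL added. After another 24 h, nitrite in the medium measured by Griess assay.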

Mus musculus [3] = assay: Antineuro-inflammatrory activity in MPTP-induced subacute C57/BL mouse Parkinson's disease model assessed as decrease in IL-1beta levels in midbrain at 10 to 20 mg/kg […] dosed 30 mins prior to each MPTP injection for 5 days and administered continuously for 7 days post last MPTP dose measured on day 12 post last dose by ELISA; format: functional, organism-based
Outline: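 Male C57/BL mice (22–25 g) received MPTP hydrochloride 30 mg/kg i.p. daily for 5 days. Test agent (5, 10, 20 mg/kg) or L-DOPA 20 mg/kg, suspended in 0.5% CMC-Na, given 30 min before each MPTP injection, then continued for 7 more days. On day 12 the midbrain was homogenised in non-denaturing lysis buffer with protease inhibitor and IL-1β or TNF-α measured by ELISA, n = 6, mean ± SD.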

[4] = target: Proto-oncogene tyrosine-protein kinase Src (Rattus norvegicus) (UniProt Q9WUD9); assay: Inhibition of Src in Sprague-Dawley rat primary mixed mesecephalic neuron/glial cells assessed as suppression of LPS-induced microglia activation by measuring Iba-1 expression at 10 uM preincubated for 1 hr followed by LPS challenge measured after 24 hrs
[5] = Toxicity in ICR mouse assessed as mortality administered through oral gavage; format: organism-based; settings: in vivo
[6] = target: Proto-oncogene tyrosine-protein kinase Src (Rattus norvegicus) (UniProt Q9WUD9); assay: Inhibition of LPS-induced Src phosphorylation at Tyr-416 residue in Sprague-Dawley rat primary microglia cells at 10 uM preincubated for 1 hr followed by LPS stimulation measured after 3 hrs by Western blot analysis
Outline: (§2)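 Primary microglia from 1-day-old Sprague-Dawley rat brains, grown to confluence 12–14 days, shaken off astroglia (>98% pure). Agent at 10 µM added 1 h before LPS 100 ng/mL. Phosphorylated Src, Akt and PTEN measured 3 h later by Western blot, n = 4.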

[7] = target: Proto-oncogene tyrosine-protein kinase Src (Mus musculus, UniProt P05480); assay: Inhibition of Src in mouse BV2 cells assessed as suppression of LPS-induced NO release preincubated for 1 hr followed by LPS addition measured after 24 hrs by Griess assay; format: cell-based, BV-2; outline: as §1
[8] = target: Proto-oncogene tyrosine-protein kinase Src (Rattus norvegicus) (UniProt Q9WUD9); assay: Inhibition of Src in Sprague-Dawley rat primary microglia cells assessed as suppression of LPS-stimulated Akt phosphorylation at Ser-473 residue at 10 uM preincubated for 1 hr followed by LPS challenge measured after 3 hrs by Western blot analysis; outline: as §2
Mus musculus [9] = assay: Neuroprotective activity in MPTP/probenecid-induced chronic C57/BL mouse Parkinson's disease model assessed as reversal of decline of TH-positive neuron levels in substantia nigra at 10 to 20 mg/kg dosed once daily for 7 weeks post 10 doses of MPTP/probenecid for 5 weeks measured after last MPTP/probenecid dose by 3,3'-diaminobenzidine staining based light microscopic analysis; format: functional, organism-based
Outline: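 Male C57/BL mice (22–25 g) received 10 doses of MPTP hydrochloride (25 mg/kg in saline, s.c.) plus probenecid (250 mg/kg in DMSO, i.p.) over 5 weeks. Only mice showing rotarod dysfunction afterwards were used, randomized, and dosed daily for 7 weeks with test agent in 0.5% CMC-Na. Fixed brains were cut at 40 µm; nigral coronal sections were stained with anti-TH, developed with DAB/peroxide, and positive cells counted blind.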

Mus musculus [10] = assay: Antineuro-inflammatrory activity in alpha-syn A53T transgenic B6C3H mouse assessed as decrease in TNF-alpha level in midbrain at 10 to 20 mg/kg dosed once daily for 12 consecutive weeks by ELISA; format: functional, organism-based
Outline: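 Male B6;C3H mice expressing mutant α-syn (A53T), from 4 months old, given agent (5, 10, 20 mg/kg) or L-DOPA 20 mg/kg in 0.5% CMC-Na once daily for 12 weeks. Wild-type controls received vehicle. Midbrain homogenised in non-denaturing lysis buffer with protease inhibitor; IL-1β or TNF-α measured by ELISA, n = 6, mean ± SD.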

[11] = target: Proto-oncogene tyrosine-protein kinase Src (Rattus norvegicus) (UniProt Q9WUD9); assay: Inhibition of Src in Sprague-Dawley rat primary mixed mesecephalic neuron/glial cells assessed as suppression of LPS-induced TNFalpha expression at 10 uM preincubated for 1 hr followed by LPS challenge measured after 5 hrs by ELISA
Outline: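 Mixed mesencephalic neuron/glia cultures from E14 Sprague-Dawley rats, used at 7 days. Agent at 10 µM added 1 h before LPS 100 ng/mL; IL-1β and TNF-α in medium measured by ELISA after 5 h, n = 6.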

Mus musculus [12] = assay: Effect on ARHGAP21 protein expression level in midbrain of MPTP/probenecid-induced chronic C57/BL mouse Parkinson's disease model at 5 to 20 mg/kg dosed once daily for 7 weeks post 10 doses of MPTP/probenecid for 5 weeks by iTRAQ-labelled 2D-LC/MS/MS analysis; format: functional, organism-based
Mus musculus [13] = assay: Effect on Src protein expression level in midbrain of MPTP/probenecid-induced chronic C57/BL mouse Parkinson's disease model at 5 to 20 mg/kg dosed once daily for 7 weeks post 10 doses of MPTP/probenecid for 5 weeks by iTRAQ-labelled 2D-LC/MS/MS analysis; format: functional, organism-based
Mus musculus [14] = assay: In vivo inhibition of Src in MPTP/probenecid-induced chronic C57/BL mouse Parkinson's disease model assessed as effect on NOS1 expression level in midbrain at 5 to 20 mg/kg dosed once daily for 7 weeks post 10 doses of MPTP/probenecid for 5 weeks by iTRAQ-labelled 2D-LC/MS/MS analysis; format: functional, organism-based
Mus musculus [15] = assay: Effect on GSK3beta protein expression level in midbrain of MPTP/probenecid-induced chronic C57/BL mouse Parkinson's disease model at 5 to 20 mg/kg dosed once daily for 7 weeks post 10 doses of MPTP/probenecid for 5 weeks by Western blot analysis; format: functional, organism-based
Mus musculus [16] = assay: Neuroprotective activity in MPTP-induced subacute C57/BL mouse Parkinson's disease model assessed as improvement in motor behavior at 5 to 20 mg/kg […] dosed 30 mins prior to each MPTP injection for 5 days and administered continously for 7 days post last MPTP dose by rotarod test; format: functional, organism-based
Outline: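 Sub-acute MPTP model (30 mg/kg i.p. × 5 days) in male C57/BL mice. Agent (5–20 mg/kg) or L-DOPA 20 mg/kg given 30 min before each injection and for 7 days after. Rotarod at 14 rpm, up to 120 s, fall latency over three trials 1 h apart. Pole test: 50 cm pole, descent scored 1–5, two trials 1 h apart, pre-trained. n = 15.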

Proto-oncogene tyrosine-protein kinase Src (Rattus norvegicus), sequence (Q9WUD9 2-536 limits assumed): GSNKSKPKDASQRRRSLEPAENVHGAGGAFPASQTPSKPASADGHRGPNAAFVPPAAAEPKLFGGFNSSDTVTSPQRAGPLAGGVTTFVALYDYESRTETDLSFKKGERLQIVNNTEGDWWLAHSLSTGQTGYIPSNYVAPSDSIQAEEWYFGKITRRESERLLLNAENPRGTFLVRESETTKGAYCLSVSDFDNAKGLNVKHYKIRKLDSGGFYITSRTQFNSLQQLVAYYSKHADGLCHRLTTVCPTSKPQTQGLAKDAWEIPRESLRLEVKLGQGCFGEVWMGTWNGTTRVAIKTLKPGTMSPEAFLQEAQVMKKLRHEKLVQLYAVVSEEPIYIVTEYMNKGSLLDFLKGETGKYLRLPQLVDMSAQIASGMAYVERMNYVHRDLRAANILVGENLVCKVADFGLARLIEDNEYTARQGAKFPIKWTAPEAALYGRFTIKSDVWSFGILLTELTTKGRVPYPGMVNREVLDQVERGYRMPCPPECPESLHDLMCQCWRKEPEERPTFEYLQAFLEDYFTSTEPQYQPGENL
Proto-oncogene tyrosine-protein kinase Src, sequence (P05480 2-535 limits assumed): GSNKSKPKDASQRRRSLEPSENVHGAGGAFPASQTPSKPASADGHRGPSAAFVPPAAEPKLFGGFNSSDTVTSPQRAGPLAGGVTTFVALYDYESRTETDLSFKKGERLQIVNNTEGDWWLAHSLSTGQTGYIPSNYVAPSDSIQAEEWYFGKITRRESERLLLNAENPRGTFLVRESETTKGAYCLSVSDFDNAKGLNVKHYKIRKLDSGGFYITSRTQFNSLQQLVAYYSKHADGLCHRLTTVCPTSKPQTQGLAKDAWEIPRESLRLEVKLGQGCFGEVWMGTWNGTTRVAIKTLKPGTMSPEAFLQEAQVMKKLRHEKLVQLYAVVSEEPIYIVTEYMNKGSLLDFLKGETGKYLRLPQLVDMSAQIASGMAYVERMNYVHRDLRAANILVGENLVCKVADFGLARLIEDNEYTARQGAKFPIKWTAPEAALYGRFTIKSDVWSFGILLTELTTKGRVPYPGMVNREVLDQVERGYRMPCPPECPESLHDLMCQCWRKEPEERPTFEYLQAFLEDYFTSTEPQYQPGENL
Proto-oncogene tyrosine-protein kinase Src (Mus musculus), sequence (P05480 2-535 limits assumed): as above

For `COc1cc(OC)c(CN[C@@H](CO)C(=O)O)c(OC)c1`, the Activity (Mus musculus [1]) was “Active”, the inhibition [2] was “Active” and the Activity (Mus musculus [3]) was “Active”. For the same compound, the inhibition [4] was “Active”, the LD50 [5] was over 5000 mg/kg and the inhibition [6] was “Active”. The IC50 [7] was 6.6 µM, the inhibition [8] was “Active” and the Activity (Mus musculus [9]) was “Active”. For the same compound, the Activity (Mus musculus [10]) was “Active”, the inhibition [11] was “Active” and the Activity (Mus musculus [12]) was “Active”. For the same compound, the Activity (Mus musculus [13]) was “Active”, the inhibition (Mus musculus [14]) was “Active” and the Activity (Mus musculus [15]) was “Active”. The Activity (Mus musculus [16]) was “Active”.
